# Screens from PubChem BioAssay.
# M5 PAM: positive allosteric modulators of human muscarinic M5 receptor; P08912; 360,000 compounds, 0.3% hits; activation, % at 3 µM; CHO-K1 hM5, Fluo-8 calcium, ACh EC20 PAM; 0% = ACh EC20, 100% = ACh EC100;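 active = activation above the run cutoff, the mean activation of all test compounds plus 3 SD, cut at about 18% in these data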
#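 Assay system – human M5 receptor in CHO-K1 cells · Read-out – % activation, ACh-normalized · Technique – Fluo-8 calcium fluorescence · Dosing – single-point, 3 µM nominal · Incubation – Fluo-8 loading 80 min at 37 °C plus 30 min room temperature · Repeats – singlicate, one well per test compound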
# M4 PAM: potentiates acetylcholine response at human M4 receptor. P08173. CHO-K1 hM4/Gqi5, Fluo-8 calcium fluorescence, ACh EC20; 0% = ACh EC20, 100% = maximal ACh. activation, % at 3 µM. 360,000 compounds, 0.4% hits. AID 624126;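 active = activation above its plate's cutoff, the mean activation of sample wells plus 3 SD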
# Target sequence (P08173 whole entry, looked up): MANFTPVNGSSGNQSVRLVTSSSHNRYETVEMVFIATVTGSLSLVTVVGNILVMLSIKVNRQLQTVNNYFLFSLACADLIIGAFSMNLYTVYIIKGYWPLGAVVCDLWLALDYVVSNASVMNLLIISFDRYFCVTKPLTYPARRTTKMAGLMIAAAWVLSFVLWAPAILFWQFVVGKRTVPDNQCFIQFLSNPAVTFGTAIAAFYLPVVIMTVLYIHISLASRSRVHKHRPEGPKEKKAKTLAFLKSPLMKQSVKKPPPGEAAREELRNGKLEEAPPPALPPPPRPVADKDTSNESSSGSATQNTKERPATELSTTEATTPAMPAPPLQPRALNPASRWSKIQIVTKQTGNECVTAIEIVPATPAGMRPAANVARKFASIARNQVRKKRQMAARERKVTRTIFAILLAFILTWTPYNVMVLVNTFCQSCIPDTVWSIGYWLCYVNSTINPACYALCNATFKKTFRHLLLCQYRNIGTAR
# CHRM5 agonist: CHRM5 agonism in calcium assay; P08912; activation, % at 3 µM; AID 624037; CHO-K1 hM5 cells, Fluo-8 calcium fluorescence; 0% DMSO wells, 100% maximal acetylcholine response; 360,000 compounds, 0.19% hits;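 active = activation above the run's mean over test compounds plus 3 SD, cut at about 23% in these data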;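 also: signal is peak over basal fluorescence ratio across the kinetic read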
# CHRM4 agonist: agonists of human muscarinic M4 receptor (CHRM4). CHO-K1 hM4/Gqi5, Fluo-8 calcium fluorescence; vehicle 0%, full acetylcholine response 100%. activation, % at 3 µM. 360,000 compounds, 0.14% hits;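 active = activation above the run mean over all test wells plus 3 SD, cut at about 32% in these data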;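 also: peak over basal fluorescence ratio per well then scaled between controls; 0% = DMSO wells and 100% = acetylcholine at EC100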
# CHRM5 antagonist: antagonists of human muscarinic M5 receptor (CHRM5); CHO-hM5 cells, Fluo-8 calcium fluorescence, ACh EC80; inhibition, % at 3 µM; 360,000 compounds, 0.59% hits; AID 624040;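 active = inhibition above a per-plate cutoff, the mean of that plate's test compounds plus 3 SD, cut at about 27% in these data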;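 also: 0% = acetylcholine EC80 with DMSO and 100% = DMSO without agonist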
# M4 antag: blocks acetylcholine activation of human M4 receptor. CHO-hM4 cells, ACh EC80, Fluo-8 calcium fluorescence. inhibition, % at 3 µM. 360,000 compounds, 0.73% hits;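 active = inhibition above its plate's cutoff, the mean inhibition of sample wells plus 3 SD, cut at about 27% in these data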;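 also: 0% = acetylcholine EC80 with DMSO and 100% = DMSO without agonist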
# * = called active by the depositor. Compounds with a hit are over-represented: about 1.9% of the library has one in this group of screens.
SMILES,M5 PAM,M4 PAM,CHRM5 agonist,CHRM4 agonist,CHRM5 antagonist,M4 antag
O=c1c2ccccc2nnn1CSc1nnc(COc2ccc(Cl)cc2)n1Cc1ccco1,0,8,-2,2,-3,-19
CC(C)OC(=O)c1sc2nc(-c3ccccc3)ccc2c1N,-6,-10,-3,13,-1,11
CCn1nnnc1SCC(=O)NCc1cccs1,18*,0,-5,0,-3,3
Cc1cccc(OCCCc2c(C)n[nH]c2C)c1,3,7,4,4,-2,1
OCCNc1ncnc2c1ncn2[C@H]1CN(Cc2ccc(Cl)cc2)C[C@@H](CO)O1,-5,7,1,1,6,-12
CSc1ccc(Cl)c(C(=O)OCC(=O)N2CCN(c3ccccc3)CC2)c1,3,-2,-1,3,2,8
CCOC(=O)CS(=O)(=O)CC(=O)Nc1ccc([N+](=O)[O-])cc1OC,20*,10,3,1,-5,-8
Cc1cccc(C)c1NC(=O)C(c1ccnc2ccccc12)n1c(=O)c(-c2ccccc2)nc2ccccc21 (stereo not drawn),1,5,0,0,-2,-11
CC(=O)c1ccc(Nc2nc(CN)cs2)cc1,-2,1,0,0,-2,2
CCN1CCN(c2ccc(S(=O)(=O)N3CCOCC3)cc2NC(=O)CCOc2ccccc2)CC1,-10,5,-5,2,29*,-1
c1ccc(COc2ccc(CNCc3cccs3)cc2)cc1,-10,-27,-10,7,5,33*
Cn1ccnc1SCC(=O)NC1CCCCC1,-3,13,0,0,1,3
CN1C(=O)C(C)(C)c2cc(S(=O)(=O)N3CCN(c4cccc(Cl)c4)CC3)ccc21,-11,-3,4,3,-5,3
CC1CCCCN1C/C=C/c1ccccc1[N+](=O)[O-] (stereo not drawn),-21,-27,-12,2,11,34*
Cc1nc2sccn2c(=O)c1S(=O)(=O)N1CCN(c2ccccc2)CC1,-8,-17,-1,0,8,61*
Cc1nc2nc(SCC(=O)NCCCN3CCCCC3)nn2c(C)c1Cc1ccccc1,-4,-14,-6,1,14,4
CCOC(=O)c1cnc(N2CCN(C(=O)OCC)CC2)[nH]c1=O,6,1,2,0,4,6
CC(C(=O)NC1CCCC1)N1CCN(Cc2ccccc2)CC1 (stereo not drawn),1,-7,-8,0,7,7
Cc1ncc(CN2CCCC(C(=O)Nc3ccc(-c4cccc(F)c4)cc3)C2)n1C (stereo not drawn),-15,-16,-7,7,7,33*
Cc1oc(-c2ccc(Cl)cc2)nc1CS(=O)CC(=O)NCCCN1CCN(Cc2ccccc2)CC1 (stereo not drawn),-12,-12,-7,6,31*,9
COc1cc(NC(=O)COc2cc3oc(=O)cc(C)c3cc2Cl)cc(OC)c1OC,3,3,-2,3,-15,-4
O=C(CC1CS(=O)(=O)CC1CC(=O)Nc1ccc2c(c1)OCCO2)Nc1ccc2c(c1)OCCO2 (stereo not drawn),-4,-7,2,0,-3,7
CN1CCCC(CC2Oc3ccccc3Sc3ccccc32)C1 (stereo not drawn),-18,-41,-5,5,54*,73*
Cc1ccc(NC(=O)CCN2CCC(C(N)=O)CC2)cc1,14,-4,5,0,-11,-7
CCOc1cc(/C=C/C(=O)c2ccc(OC)c(CN3CCOCC3)c2)cc(Br)c1O,-6,-14,10,33*,5,0
SMILES,M5 PAM,M4 PAM,CHRM5 agonist,CHRM4 agonist,CHRM5 antagonist,M4 antag
CC1CN(CC(=O)NCc2ccc(Cl)cc2)CC(C)O1 (stereo not drawn),0,1,1,1,8,1
Cc1ccc(F)c(CNC(=O)C2(C)CCCN2C(=O)C(C)C)c1F (stereo not drawn),7,-2,5,1,-2,-5
CC1CCCN(c2ccc(C(=O)OCn3nnc4ccccc4c3=O)cc2[N+](=O)[O-])C1 (stereo not drawn),-1,0,0,1,7,4
CC(NC(=O)Nc1ccc(Cl)c(Cl)c1)C(c1ccccc1)N1CCOCC1 (stereo not drawn),-16,-7,18,73*,31*,6
CC(C)NC(=O)c1ccc(NC(=O)CC2SC(N3CCCC3)=NC2=O)cc1 (stereo not drawn),5,14,1,0,1,-8
O=C(NCCNC(=O)c1ccccc1)c1ccccc1,-7,12,0,1,3,-7
O=c1[nH]c2ccccc2nc1/C=C(\O)c1cccs1,-16,-7,31*,12,14,6
CCS(=O)(=O)c1ccc(O)c(NC(=O)CC2(CC(=O)O)CCCC2)c1,19*,10,7,1,-15,-10
CN(Cc1ccccc1)C1CCN(Cc2ccccc2[N+](=O)[O-])CC1,-15,-17,-21,1,11,48*
COc1ccc(-c2csc(N(CCCN(C)C)C(=O)c3ccc(F)cc3)n2)cc1,-11,50*,-16,16,-1,35*
CC(C)CN(CCNC(=O)CN1C(=O)COc2ccc(S(=O)(=O)N3CCC(C)CC3)cc21)CC(C)C,2,12,-2,1,-8,-17
CC(=O)Nc1sc(C)c(C)c1C(=O)OCC(=O)N(CC(C)C)C1CCS(=O)(=O)C1 (stereo not drawn),4,23*,2,2,3,-9
CCN(CC)S(=O)(=O)c1ccc(S(=O)(=O)N2CCCC(C(=O)NC3CC3)C2)cc1 (stereo not drawn),-5,0,-1,1,19,-3
Cc1cc(NC(=O)CCCN2C(=O)c3cccc4cccc(c34)C2=O)no1,15,19*,-2,-1,4,-28
N#CC1=C(N)OC2=C(C(=O)CC(c3ccccc3)C2)C1c1ccc2c(c1)OCO2 (stereo not drawn),-18,-15,-8,0,16,38*
COc1ccc(CNC(=O)c2cccc3c(-c4cccc(C(N)=O)c4)coc23)cc1OC,-17,-10,9,21,27*,21
O=c1c2cc(F)ccc2sn1-c1ccccc1,2,-5,24*,30,12,14
Cc1nc2scc(C)n2c(=O)c1S(=O)(=O)NCC1CCN(Cc2ccc(Cl)cc2)CC1,-2,-14,-8,1,3,65*
O=C(c1ccc(F)cc1)N1CCN2C(=O)c3ccccc3C12c1ccc(Cl)cc1 (stereo not drawn),-18,-14,-11,-1,47*,7
C/C(=N\NC(=O)c1cc2c(s1)CCC(C)C2)c1ccc[nH]1 (stereo not drawn),6,2,2,41*,2,1
Cc1ccc(NC2=C/C(=N/S(=O)(=O)c3cccs3)c3ccccc3C2=O)cc1C,-3,2,1,1,4,-9
